ChEMBL document CHEMBL5357066, “Development of Novel Membrane Disrupting Lipoguanidine Compounds Sensitizing Gram-Negative Bacteria to Antibiotics” (ACS Med Chem Lett, 2024)
Converted amounts (≈) assume the structure as drawn.

What was measured:
Acinetobacter baumannii [1] = test: Synergistic antibacterial activity against Acinetobacter baumannii ATCC 17978 assessed as rifampicin MIC at <=0.25 times MIC incubated for overnight by microbroth dilution checkerboard assay; assay type: functional
How it was run: (§1)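 Checkerboard microdilution under MIC conditions (TSB, overnight, 37 °C). Two-fold series of each agent were combined on one plate before bacteria were added, and single-agent MICs were measured on the same plate. FIC = sum of combination MIC/alone MIC for each agent, taken from the most synergistic well. Three independent repeats, mean ± SD. ≤0.5 was taken as strong synergy and 0.5–<1 as weak.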

Pseudomonas aeruginosa [2] = test: Synergistic antibacterial activity against Pseudomonas aeruginosa NCTC 13437 assessed as fold change in rifampicin MIC at <=0.25 times MIC incubated for overnight by microbroth dilution checkerboard assay relative to rifampicin alone; assay type: functional
How it was run: (§2)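 Checkerboard microdilution in Tryptic Soy Broth, run like the MIC assay. Overnight TSB cultures were back-diluted to OD 0.01 and added 1:1 to the combined two-fold series of both agents, then incubated overnight at 37 °C. Growth/no-growth was called at <0.1 OD600. MICs alone were read on the same plates. FIC index came from the most synergistic well; three independent repeats, mean ± SD.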

Escherichia coli [3] = test: Synergistic antibacterial activity against Escherichia coli NCTC 12923 assessed as rifampicin MIC at <=0.25 times MIC incubated for overnight by microbroth dilution checkerboard assay; assay type: functional; how it was run: as §1
Acinetobacter baumannii [4] = test: Synergistic antibacterial activity against Acinetobacter baumannii ATCC 17978 assessed as fold change in rifampicin MIC at <=0.25 times MIC incubated for overnight by microbroth dilution checkerboard assay relative to rifampicin alone; assay type: functional; how it was run: as §1
Acinetobacter baumannii [5] = test: Synergistic antibacterial activity against Acinetobacter baumannii AYE assessed as rifampicin MIC at <=0.25 times MIC incubated for overnight by microbroth dilution checkerboard assay; assay type: functional; how it was run: as §1
Klebsiella pneumoniae [6] = test: Synergistic antibacterial activity against […] Klebsiella pneumoniae M6 assessed as rifampicin MIC at <=0.25 times MIC incubated for overnight by microbroth dilution checkerboard assay; assay type: functional
How it was run: (§3)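 Checkerboard run under the MIC conditions (TSB, overnight, 37 °C). Antibiotic and lipoguanidine 2-fold series were combined on one plate before bacteria were added. Growth/no-growth was scored as for the MIC (<0.1 OD600). Single-agent MICs were measured on the same plates. Three independent repeats were done.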

Pseudomonas aeruginosa [7] = test: Synergistic antibacterial activity against Pseudomonas aeruginosa PAO1 assessed as rifampicin MIC at <=0.25 times MIC incubated for overnight by microbroth dilution checkerboard assay; assay type: functional; how it was run: as §2
Klebsiella pneumoniae [8] = test: Synergistic antibacterial activity against Klebsiella pneumoniae NCTC 13368 assessed as fold change in rifampicin MIC at <=0.25 times MIC incubated for overnight by microbroth dilution checkerboard assay relative to rifampicin alone; assay type: functional; how it was run: as §3
Escherichia coli [9] = test: Synergistic antibacterial activity against Escherichia coli NCTC 12923 assessed as fold change in rifampicin MIC at <=0.25 times MIC incubated for overnight by microbroth dilution checkerboard assay relative to rifampicin alone; assay type: functional; how it was run: as §1
Klebsiella pneumoniae [10] = test: Synergistic antibacterial activity against Klebsiella pneumoniae NCTC 13368 assessed as rifampicin MIC at <=0.25 times MIC incubated for overnight by microbroth dilution checkerboard assay; assay type: functional; how it was run: as §1
Pseudomonas aeruginosa [11] = test: Synergistic antibacterial activity against Pseudomonas aeruginosa NCTC 13437 assessed as rifampicin MIC at <=0.25 times MIC incubated for overnight by microbroth dilution checkerboard assay; assay type: functional; how it was run: as §2
Acinetobacter baumannii [12] = test: Synergistic antibacterial activity against Acinetobacter baumannii AYE assessed as fold change in rifampicin MIC at <=0.25 times MIC incubated for overnight by microbroth dilution checkerboard assay relative to rifampicin alone; assay type: functional; how it was run: as §1
Pseudomonas aeruginosa [13] = test: Synergistic antibacterial activity against Pseudomonas aeruginosa PAO1 assessed as fold change in rifampicin MIC at <=0.25 times MIC incubated for overnight by microbroth dilution checkerboard assay relative to rifampicin alone; assay type: functional; how it was run: as §2
Acinetobacter baumannii [14] = test: Antibacterial activity against Acinetobacter baumannii ATCC 17978 assessed as bacterial growth inhibition incubated for overnight by microbroth dilution method; assay type: functional
How it was run: (§4)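 Broth microdilution in Tryptic Soy Broth. DMSO stocks were diluted in TSB as 2-fold series. Overnight TSB cultures were back-diluted to OD 0.01 and mixed 1:1 with compound. Incubation was overnight at 37 °C. MIC was the lowest concentration without visible growth (<0.1 OD600). DMSO vehicle was checked at equivalent concentrations.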

Klebsiella pneumoniae [15] = test: Antibacterial activity against ESBL Klebsiella pneumoniae NCTC 13368 assessed as bacterial growth inhibition incubated for overnight by microbroth dilution method
Escherichia coli [16] = test: Antibacterial activity against Escherichia coli NCTC 12923 assessed as bacterial growth inhibition incubated for overnight by microbroth dilution method; assay type: functional; how it was run: as §4
Acinetobacter baumannii [17] = test: Antibacterial activity against Acinetobacter baumannii AYE assessed as bacterial growth inhibition incubated for overnight by microbroth dilution method; assay type: functional; how it was run: as §4
Pseudomonas aeruginosa [18] = test: Antibacterial activity against Pseudomonas aeruginosa NCTC 13437 assessed as bacterial growth inhibition incubated for overnight by microbroth dilution method; assay type: functional; how it was run: as §4
Pseudomonas aeruginosa [19] = test: Antibacterial activity against Pseudomonas aeruginosa PAO1 assessed as bacterial growth inhibition incubated for overnight by microbroth dilution method; assay type: functional; how it was run: as §4
Klebsiella pneumoniae [20] = test: Antibacterial activity against Klebsiella pneumoniae M6 assessed as bacterial growth inhibition incubated for overnight by microbroth dilution method

| SMILES | MIC (Acinetobacter baumannii [1]) [µg/mL] | fold change (FC) (Pseudomonas aeruginosa [2]) | MIC (Escherichia coli [3]) [µg/mL] | fold change (FC) (Acinetobacter baumannii [4]) | MIC (Acinetobacter baumannii [5]) [µg/mL] | MIC (Klebsiella pneumoniae [6]) [µg/mL] | MIC (Pseudomonas aeruginosa [7]) [µg/mL] | fold change (FC) (Klebsiella pneumoniae [8]) | fold change (FC) (Escherichia coli [9]) | MIC (Klebsiella pneumoniae [10]) [µg/mL] | MIC (Pseudomonas aeruginosa [11]) [µg/mL] | fold change (FC) (Acinetobacter baumannii [12]) | fold change (FC) (Pseudomonas aeruginosa [13]) | MIC (Acinetobacter baumannii [14]) [µg/mL] | MIC (Klebsiella pneumoniae [15]) [µg/mL] | MIC (Escherichia coli [16]) [µg/mL] | MIC (Acinetobacter baumannii [17]) [µg/mL] | MIC (Pseudomonas aeruginosa [18]) [µg/mL] | MIC (Pseudomonas aeruginosa [19]) [µg/mL] | MIC (Klebsiella pneumoniae [20]) [µg/mL] |
| --- | --- | --- | --- | --- | --- | --- | --- | --- | --- | --- | --- | --- | --- | --- | --- | --- | --- | --- | --- | --- |
| CCCCCCCC/C=C\CCCCCCCC(=O)NCCCCN | 4 | 0 | 32 | 0 | 16 | 64 | 64 | 0 | 0 | 32 | 64 | 0 | 0 | – | – | – | – | – | – | – |
| CCCCCCCCCCCC(=O)NCCCC | 4 | 0 | 32 | 0 | 16 | 32 | 32 | 0 | 0 | 32 | 32 | 0 | 0 | – | – | – | – | – | – | – |
| CCCCCCCCCCNC(=N)NCCCCN1CCCC1 | ≤ 0.125 | >=4 | ≤ 0.125 | >=4 | ≤ 0.125 | ≤ 0.125 | 0.5 | >=4 | >=4 | 0.5 | 2 | >=4 | >=4 | – | – | – | – | – | – | – |
| CCCCCCCCCCNC(=N)NCCCC | ≤ 0.125 | 0 | ≤ 0.125 | >=4 | ≤ 0.125 | ≤ 0.125 | 16 | >=4 | >=4 | ≤ 0.125 | 16 | >=4 | 0 | 16 (≈ 62.6 µM) | 16 (≈ 62.6 µM) | 16 (≈ 62.6 µM) | 16 (≈ 62.6 µM) | – | – | – |
| CO[C@H]1/C=C/O[C@@]2(C)Oc3c(C)c(O)c4c(O)c(c(/C=N/N5CCN(C)CC5)c(O)c4c3C2=O)NC(=O)/C(C)=C\C=C\[C@H](C)[C@H](O)[C@@H](C)[C@@H](O)[C@@H](C)[C@H](OC(C)=O)[C@@H]1C [RIFAMPIN] | – | – | – | – | – | – | – | – | – | – | – | – | – | 4 (≈ 4.86 µM) | 32 (≈ 38.9 µM) | 16 (≈ 19.4 µM) | 16 (≈ 19.4 µM) | 32 (≈ 38.9 µM) | 32 (≈ 38.9 µM) | 32 (≈ 38.9 µM) |
| CCCCCCCCCCCC(=O)NCCCCN | 4 | 0 | 32 | 0 | 32 | 32 | 64 | 0 | 0 | 128 | 32 | 0 | 0 | – | – | – | – | – | – | – |
| CCCCCCCCCCNC(=N)NCCCC(=O)O | 2 | 0 | 32 | 0 | 8 | 32 | 32 | 0 | 0 | 32 | 32 | 0 | 0 | – | – | – | – | – | – | – |
| CCCCCCCCCCNC(=N)NCCCCN(C)C | ≤ 0.125 | >=4 | ≤ 0.125 | >=4 | ≤ 0.125 | ≤ 0.125 | 0.5 | >=4 | >=4 | 1 | 0.5 | >=4 | >=4 | – | – | – | – | – | – | – |
| CCCCCCCCCCCCCCCCCCNC(=O)NCCCCN | 2 | 0 | 16 | 0 | 0.5 | 16 | 16 | 0 | 0 | 32 | 16 | 0 | 0 | – | – | – | – | – | – | – |
| CCCCCCCC/C=C\CCCCCCCCNC(=N)NCCCCCCCCCC | 8 | 0 | 32 | 0 | 32 | 64 | 64 | 0 | 0 | 128 | 64 | 0 | 0 | – | – | – | – | – | – | – |
| CCCCCCCCCCNC(=N)NCCCCCCCCCC | ≤ 0.125 | 0 | 8 | >=4 | ≤ 0.125 | 32 | 64 | 0 | 0 | 64 | 64 | >=4 | 0 | 32 (≈ 94.2 µM) | 16 (≈ 47.1 µM) | 64 (≈ 188 µM) | 16 (≈ 47.1 µM) | – | – | – |
| CO[C@@H]1[C@@H](OC(N)=O)[C@@H](O)[C@H](Oc2ccc3c(O)c(NC(=O)c4ccc(O)c(CC=C(C)C)c4)c(=O)oc3c2C)OC1(C)C [NOVOBIOCIN] | – | – | – | – | – | – | – | – | – | – | – | – | – | 8 (≈ 13.1 µM) | > 128 | > 128 | 8 (≈ 13.1 µM) | > 128 | > 128 | > 128 |
